From PubChem BioAssay
This is a sample that favours compounds with a hit; in the whole collection about 2.3% have one here.
tolC growth inh – blocks growth of E. coli BW25113 tolC mutant | OD615 | growth inhibition, % at 10 µM (by protocol) | 2.2% of 65,000 active;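 active = growth inhibition at or above a cutoff equal to the mean over every tested compound plus 3 SD, cut at about 60% in these data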;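 note: growth measured after 20 h incubation at 37 °C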
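System: E. coli ΔtolC::kan strain BW25113; Buffer or medium: LB broth supplemented with 50 µg/mL kanamycin; Compound: 10 µM final, single dose; Incubation: bacterial growth with compound for 20 h at 37 °C; Signal: A615 absorbance measurement; Evaluation: growth inhibition in percent.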
AP ELISA ortho – alternative pathway complement inhibition, orthogonal assay; Human serum alternative complement pathway, LPS-coated ELISA, C3 deposition; tested in compound mixtures; inhibition, % at 5 µM; 0.08% of 62,000 active;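 active = inhibition above 30% in each of the two pooled mixtures holding the compound, so the lower value exceeds 30%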
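Assay system: human serum alternative complement pathway, C3 deposition on LPS-coated wells; Dosing: 5 µM per compound in ten-compound mixtures; Detection: Anti-C3 ELISA, OD 450 nm; Buffer or medium: Mg2+-EGTA GVB++ buffer containing human serum at 1:15 dilution; Timing: 1 h at 37 °C; Replication: two different pools per compound.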
HePTP inh – blocks human HePTP tyrosine phosphatase | P35236 | recombinant HePTP phosphatase activity, OD absorbance | inhibition, % at 20 µM | 0.64% of 110,000 active | AID 521; in the data active = inhibition above about 50%
Target sequence (P35236 whole entry, looked up): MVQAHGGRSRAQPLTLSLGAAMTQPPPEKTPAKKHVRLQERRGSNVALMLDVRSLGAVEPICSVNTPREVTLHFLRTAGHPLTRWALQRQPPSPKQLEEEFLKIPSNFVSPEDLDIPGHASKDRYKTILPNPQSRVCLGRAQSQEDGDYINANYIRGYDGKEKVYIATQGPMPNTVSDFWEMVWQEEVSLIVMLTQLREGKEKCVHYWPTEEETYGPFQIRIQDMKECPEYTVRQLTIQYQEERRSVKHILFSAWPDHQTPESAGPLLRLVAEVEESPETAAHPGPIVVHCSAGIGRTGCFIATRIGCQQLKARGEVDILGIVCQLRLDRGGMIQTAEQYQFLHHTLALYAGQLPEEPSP
Ecoli WT expand – blocks growth of wild type E. coli BW25113; OD600 absorbance; growth inhibition, % at 100 µM; 0.15% of 98,000 active; AID 710;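 active = growth inhibition above about 50% at one test dose, limit read from the data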;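 note: growth measured after 20 h incubation at 37 °C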
PLAP act – activates human placental alkaline phosphatase. P05187. purified PLAP enzyme, luminescent substrate read-out; active compounds read high. activation fold at 20 µM. 1.2% of 96,000 active. AID 696; in the data active = activation fold above about 2
A number is an active result.

For Cn1ncc(C#N)c1/N=C/N(Cc1ccccc1)Cc1ccccc1 the results were tolC growth inh 99.2, AP ELISA ortho inactive, HePTP inh inactive, Ecoli WT expand inactive and PLAP act inactive.
Screening CCOC(=O)C(=Cc1cc(OC)c(OC)cc1Br)C(=O)OCC returned HePTP inh inactive.
Screening COc1ccc(C(=O)Nc2cccc(-c3nc4ccc(C)cc4o3)c2)cc1Br returned HePTP inh inactive.
Screening CCCn1c(CNc2ccc(Br)cc2)nc2ccccc21 returned tolC growth inh 100, AP ELISA ortho inactive, HePTP inh inactive and Ecoli WT expand inactive.
`CC(C(=O)O)N1C(=O)/C(=C/C=C/c2ccco2)SC1=S` (centres undefined) gave Ecoli WT expand inactive and PLAP act inactive.
O=[N+]([O-])c1cc(-n2ncnc2-c2ccc3c(c2)OCO3)ccc1F was read as HePTP inh inactive.
O=C(O)C1C2CCC(O2)C1C(=O)NCc1ccco1 (centres undefined) was read as HePTP inh inactive.
`COCCOC(=O)C1=C(C)NC(=O)NC1c1ccc(Br)cc1` (centres undefined) gave HePTP inh inactive.
Screening O=C(/C=C\c1ccco1)Oc1ccc(/C=N\NC(=O)c2cncc(Br)c2)cc1 returned HePTP inh 57.5.
`O=C(Nc1cccc([N+](=O)[O-])c1)c1ccc2ccccc2n1` gave HePTP inh inactive.
For c1ccc2c(c1)CCN(c1nc3cc4c(cc3s1)OCCO4)C2 the results were tolC growth inh 64.5, AP ELISA ortho inactive, HePTP inh inactive, Ecoli WT expand inactive and PLAP act inactive.
Screening CC(C)N1CCC2(CC1)N=C(c1ccc3c(c1)OCO3)CC(c1cc(Cl)ccc1O)N2 (centres undefined) returned tolC growth inh 100.0, AP ELISA ortho inactive, HePTP inh inactive, Ecoli WT expand inactive and PLAP act inactive.
For O=C(Nc1ccc2c(c1)OCO2)C1COc2ccccc2O1 (centres undefined) the results were tolC growth inh inactive, AP ELISA ortho inactive, HePTP inh inactive, Ecoli WT expand inactive and PLAP act inactive.
Screening Cc1ccccc1NC(=S)NNc1ncc(C(F)(F)F)cc1Cl returned Ecoli WT expand inactive and PLAP act inactive.
Screening Cc1ccc(Nc2nc(CSc3nnnn3C)cs2)cc1 returned tolC growth inh inactive, AP ELISA ortho inactive, HePTP inh inactive, Ecoli WT expand inactive and PLAP act inactive.
For O=C(Nc1ccccc1Cl)c1ccccc1C(F)(F)F the results were HePTP inh 103.5.
`CCCCNc1cc(C)nc(NCc2ccccc2)n1` gave tolC growth inh 76.6, AP ELISA ortho inactive, HePTP inh inactive, Ecoli WT expand 59.0 and PLAP act inactive.
`N/C(=N\c1nc2c(c(=O)[nH]1)CCCC2)Nc1ccccc1` gave tolC growth inh inactive, AP ELISA ortho inactive, HePTP inh inactive, Ecoli WT expand inactive and PLAP act inactive.
Screening CC1=NN(c2ccc(Cl)c(Cl)c2)C(=O)/C1=C/c1ccco1 returned HePTP inh inactive.
CCn1c(CNc2ccc(C(=O)O)cc2)nc2ccccc21 was read as Ecoli WT expand inactive and PLAP act inactive.
Oc1c(C(c2ccco2)N2CCN(C(c3ccccc3)c3ccccc3)CC2)sc2ncnn12 (centres undefined) was read as tolC growth inh 64.5, AP ELISA ortho inactive, HePTP inh inactive, Ecoli WT expand inactive and PLAP act 2.1.
`O=C(c1ccccc1F)N1CCN(C2CC3CCC2C3)CC1` (centres undefined) gave HePTP inh inactive.
CC(C)NC(=O)c1cc2nc(-c3ccco3)cc(C(F)(F)F)n2n1 was read as Ecoli WT expand inactive and PLAP act inactive.
For CCN1CCc2c(sc(NC(=O)Nc3ccc(Cl)cc3)c2C(N)=O)C1 the results were HePTP inh 100.7.
Screening CCOC(=O)c1cnc(-n2nc(C)cc2C)nc1N(CC)CC returned tolC growth inh 63.2, AP ELISA ortho inactive, HePTP inh inactive, Ecoli WT expand inactive and PLAP act inactive.
O=C1NC(=O)N(c2cccc(F)c2)C(=O)/C1=C/c1ccc(I)o1 was read as HePTP inh 53.0.
`CC(C)OC(=O)c1cccc(C(=O)OCc2ccco2)n1` gave tolC growth inh inactive, AP ELISA ortho inactive, HePTP inh inactive, Ecoli WT expand inactive and PLAP act inactive.
CCc1nc2nc(C)cc(Nc3cccc(C(F)(F)F)c3)n2n1 was read as tolC growth inh inactive, AP ELISA ortho inactive, HePTP inh inactive, Ecoli WT expand inactive and PLAP act 2.4.
For CC(C)Oc1ccc(-c2cc(C(=O)O)c3ccccc3n2)cc1 the results were HePTP inh 104.4.
`COc1cc(/C=N/N2CCN(c3ccccc3)CC2)cc(OC)c1O` gave HePTP inh inactive.
For Cc1cc(C)c2cc(CN(CCO)C(c3nnnn3Cc3ccc(F)cc3)C(C)C)c(=O)[nH]c2c1 (centres undefined) the results were tolC growth inh 70, AP ELISA ortho inactive, HePTP inh inactive, Ecoli WT expand inactive and PLAP act inactive.
`CCN(c1ccccc1)S(=O)(=O)c1ccc(C(=O)Nc2nnc(COC)o2)cc1` gave tolC growth inh 95.3, AP ELISA ortho inactive, HePTP inh inactive, Ecoli WT expand inactive and PLAP act inactive.
Screening CCN(CC)CCCNc1nc2cc(OC)c(OC)cc2c2nc(-c3ccccc3)nn12 returned Ecoli WT expand inactive and PLAP act 2.
`COCCn1c(SCc2nc3sc(C(=O)OC)c(C)c3c(=O)[nH]2)nc2ccccc21` gave tolC growth inh inactive, AP ELISA ortho inactive, HePTP inh inactive, Ecoli WT expand inactive and PLAP act inactive.
`CSc1nsc(SCC(=O)Nc2cccc(C(C)=O)c2)n1` gave tolC growth inh inactive, AP ELISA ortho inactive, HePTP inh inactive, Ecoli WT expand inactive and PLAP act inactive.
`CCn1cc(C(=O)NC2CCCCC2C)c(=O)c2ccc(C)nc21` (centres undefined) gave tolC growth inh 100, AP ELISA ortho inactive, HePTP inh inactive, Ecoli WT expand 92 and PLAP act inactive.
Screening O=C1NCC(Cn2c3ccccc3c3ccccc32)O1 (centres undefined) returned HePTP inh 103.9.
Cn1c(CNc2ccccc2O)nc2ccccc21 was read as tolC growth inh inactive, AP ELISA ortho inactive, HePTP inh inactive, Ecoli WT expand inactive and PLAP act 2.4.
`Cc1ccccc1OCCCCc1c(C)n[nH]c1C` gave tolC growth inh 100.0, AP ELISA ortho inactive, HePTP inh inactive, Ecoli WT expand inactive and PLAP act inactive.
Clc1ccc(-c2noc(-c3ccc(-c4ccccc4)cc3)n2)cc1 was read as HePTP inh inactive.
Cc1cc(NC(=O)CSc2nc3cc(Cl)ccc3s2)no1 was read as Ecoli WT expand inactive and PLAP act inactive.
